The source made the active and inactive calls. The rule behind the calls is not given here.
What was measured:
Trypanosoma cruzi [1] = assay: Antitrypanosomal activity against Trypanosoma cruzi trypomastigotes assessed as early apoptotic cells at 0.25 uM after 24 hrs by Annexin V-FITC/propidium iodide staining based flow cytometry (reference value: 1.71%); type: functional
Trypanosoma cruzi [2] = assay: Antitrypanosomal activity against Trypanosoma cruzi trypomastigotes assessed as late apoptotic cells at 1.1 uM after 24 hrs by Annexin V-FITC/propidium iodide staining based flow cytometry (reference value: 0.8%); type: functional
Trypanosoma cruzi [3] = assay: Antitrypanosomal activity against Trypanosoma cruzi trypomastigotes assessed as early apoptotic cells at 1.1 uM after 24 hrs by Annexin V-FITC/propidium iodide staining based flow cytometry (reference value: 1.71%); type: functional
[4] = Cytotoxicity against BALB/c mouse splenocytes assessed as cell viability after 24 hrs by [3H]thymidine incorporation assay; type: cell-based, Splenocyte; details: for MNTC at 24 h: read-out: MNCC
Summary of the method: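 Splenocytes from BALB/c mice seeded at 5 × 10⁶ cells/well. DMSO stocks serially diluted in RPMI-1640 (final DMSO 1%), triplicate wells. 24 h at 37 °C, 5% CO₂ with […] ³H-thymidine; cells harvested, % ³H-thymidine incorporation by scintillation counting. CC50 from five concentrations; highest non-cytotoxic concentration also noted.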

Trypanosoma cruzi [5] = assay: Antitrypanosomal activity against Trypanosoma cruzi Dm28c epimastigotes assessed as inhibition of parasite proliferation after 5 days by hemocytometer analysis; type: functional, organism-based; details: 120 h
Summary of the method: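 Dm28c epimastigotes kept in LIT medium with 10% FBS at 26 °C, seeded at 10⁶ cells/well. DMSO stocks serially diluted in LIT (1.23–100 […] as printed; final DMSO 1%), triplicate wells. 5 days at 26 °C, then viable parasites counted in a Neubauer chamber against untreated culture; IC50 from concentrations in triplicate, experiment repeated, only values with SD <10% of mean kept.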

Trypanosoma cruzi [6] = assay: Antitrypanosomal activity against Trypanosoma cruzi trypomastigotes assessed as late apoptotic cells at 0.25 uM after 24 hrs by Annexin V-FITC/propidium iodide staining based flow cytometry (reference value: 0.8%); type: functional
Trypanosoma cruzi [7] = assay: Antitrypanosomal activity against Trypanosoma cruzi trypomastigotes assessed as necrotic cells at 1.1 uM after 24 hrs by Annexin V-FITC/propidium iodide staining based flow cytometry (reference value: 0.37%); type: functional
[8] = Selectivity index, ratio of CC50 for BALB/c mouse splenocytes to CC50 for Trypanosoma cruzi Y trypomastigotes
Summary of the method: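 Ratio of CC50 in BALB/c splenocytes (24 h ³H-thymidine incorporation) to CC50 in Y strain trypomastigotes (24 h Neubauer count of viable parasites).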

Trypanosoma cruzi [9] = assay: Antitrypanosomal activity against Trypanosoma cruzi trypomastigotes assessed as necrotic cells at 0.25 uM after 24 hrs by Annexin V-FITC/propidium iodide staining based flow cytometry (reference value: 0.37%); type: functional
Trypanosoma cruzi [10] = assay: Antitrypanosomal activity against Trypanosoma cruzi trypomastigotes assessed as induction of apoptotic parasitic death after 24 hrs by Annexin V-FITC/propidium iodide staining based flow cytometry; type: functional, organism-based
Trypanosoma cruzi [11] = assay: Antitrypanosomal activity against Trypanosoma cruzi Y […] trypomastigotes isolated from infected LLC-MK2 cells assessed as parasite viability after 24 hrs by neubauer chamber analysis; type: functional; details: LLC-MK2, 24 h
Summary of the method: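 Y strain (TcII) […] trypomastigotes taken from supernatant of infected LLC-MK2 cells, seeded at 4 × 10⁵ cells/well in RPMI-1640. DMSO stocks serially diluted in RPMI. 24 h at 37 °C, 5% CO₂; viable parasites counted in a Neubauer chamber, % inhibition versus untreated cultures; CC50 by nonlinear regression, triplicates, experiment repeated, SD <10% of mean required.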

[12] = biological target: Cruzipain (Trypanosoma cruzi) (UniProt P25779); assay: Inhibition of Trypanosomal cruzi recombinant cruzain assessed as substrate cleavage using Z-Phe-Arg-AMC as substrate at 50 uM preincubated for 10 mins measured for 5 mins by flow cytometry; details: in the assay text read “by fluorescence assay” for “by flow cytometry”
Summary of the method: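 Recombinant cruzain, final concentration 0.5 nM, in 0.1 M sodium acetate pH 5.5 with 1 mM β-mercaptoethanol and 0.01% Triton X-100. Substrate Z-FR-AMC at 2.5 (Km 1.0). Screened with no pre-incubation and after 10-min enzyme pre-incubation. Fluorescence read at ex 340/em 440 nm for 5 min, activity relative to DMSO control. Two independent experiments in triplicate.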

Trypanosoma cruzi [13] = assay: Antitrypanosomal activity against Trypanosoma cruzi trypomastigotes assessed as induction of apoptotic parasitic death at CC25 to CC100 after 24 hrs by Annexin V-FITC/propidium iodide staining based flow cytometry; type: functional, organism-based

Cruzipain (Trypanosoma cruzi), sequence (P25779 123-467 limits assumed): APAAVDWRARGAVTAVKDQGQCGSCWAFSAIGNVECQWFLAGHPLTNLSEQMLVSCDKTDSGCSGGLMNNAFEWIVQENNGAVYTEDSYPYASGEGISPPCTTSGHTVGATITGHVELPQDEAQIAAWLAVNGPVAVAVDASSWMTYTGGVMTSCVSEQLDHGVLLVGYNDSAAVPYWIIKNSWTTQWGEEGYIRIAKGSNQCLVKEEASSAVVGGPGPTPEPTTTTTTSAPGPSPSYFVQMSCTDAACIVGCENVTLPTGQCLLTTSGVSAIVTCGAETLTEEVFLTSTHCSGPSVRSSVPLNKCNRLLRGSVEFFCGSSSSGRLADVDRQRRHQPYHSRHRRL

C/C(=N\NC(N)=S)C(C)Oc1ccccc1-c1ccccc1 (stereo not given)
Activity (Trypanosoma cruzi [1]): 1.22% | Activity (Trypanosoma cruzi [2]): 6.2% | Activity (Trypanosoma cruzi [3]): 7.8% | CC50 at 24 h [4]: 50 µM | MNTC at 24 h [4]: 31.9 µM | IC50 (Trypanosoma cruzi [5]): 2.2 µM | Activity (Trypanosoma cruzi [6]): 2.21% | Activity (Trypanosoma cruzi [7]): 4.62% | Selectivity Index [8]: 45 | Activity (Trypanosoma cruzi [9]): 0.51% | Activity (Trypanosoma cruzi [10]): Dose-dependent effect | CC50 (Trypanosoma cruzi [11]): 1.1 µM

C/C(=N\NC(N)=S)C(C)Oc1cccc(Br)c1 (stereo not given)
MNTC at 24 h [4]: 31.6 µM | IC50 (Trypanosoma cruzi [5]): 5.8 µM | CC50 (Trypanosoma cruzi [11]): 4.5 µM

CCc1ccc(OC(C)/C(C)=N/NC(N)=S)cc1 (stereo not given)
MNTC at 24 h [4]: 18.8 µM | IC50 (Trypanosoma cruzi [5]): 11.6 µM | CC50 (Trypanosoma cruzi [11]): 4.6 µM

C/C(=N\NC(N)=S)C(C)Oc1ccc(Cl)c(Cl)c1 (stereo not given)
MNTC at 24 h [4]: 16.3 µM | IC50 (Trypanosoma cruzi [5]): 4.4 µM | CC50 (Trypanosoma cruzi [11]): 4.4 µM

COc1cccc(OC(C)/C(C)=N/NC(N)=S)c1 (stereo not given)
MNTC at 24 h [4]: 37.4 µM | IC50 (Trypanosoma cruzi [5]): 6.8 µM | CC50 (Trypanosoma cruzi [11]): 6.2 µM

C/C(=N\NC(N)=S)C(C)Oc1ccc(C(C)C)cc1 (stereo not given)
MNTC at 24 h [4]: 17.9 µM | IC50 (Trypanosoma cruzi [5]): 5.9 µM | CC50 (Trypanosoma cruzi [11]): 1.5 µM

C/C(=N\NC(N)=S)C(C)Oc1ccc(F)cc1 (stereo not given)
MNTC at 24 h [4]: > 392 µM | IC50 (Trypanosoma cruzi [5]): 86.4 µM | CC50 (Trypanosoma cruzi [11]): 23.2 µM

C/C(=N\NC(N)=S)C(C)Oc1ccc([N+](=O)[O-])cc1 (stereo not given)
MNTC at 24 h [4]: 88.5 µM | IC50 (Trypanosoma cruzi [5]): 177 µM | inhibition [12]: inactive | CC50 (Trypanosoma cruzi [11]): 5.9 µM

C/C(=N\NC(N)=S)C(C)Oc1ccc(I)cc1 (stereo not given)
MNTC at 24 h [4]: 13.7 µM | IC50 (Trypanosoma cruzi [5]): 4.9 µM | CC50 (Trypanosoma cruzi [11]): 1.1 µM

C/C(=N\NC(N)=S)C(C)Oc1ccccc1 (stereo not given)
MNTC at 24 h [4]: 211 µM | IC50 (Trypanosoma cruzi [5]): 26.1 µM | CC50 (Trypanosoma cruzi [11]): 27.3 µM

CC1CS(=O)(=O)CCN1/N=C/c1ccc([N+](=O)[O-])o1 (stereo not given) [NIFURTIMOX]
IC50 (Trypanosoma cruzi [5]): 5.7 µM | CC50 (Trypanosoma cruzi [11]): 2.7 µM

C/C(=N\NC(N)=S)C(C)Oc1ccc(Br)cc1 (stereo not given)
MNTC at 24 h [4]: 31.6 µM | IC50 (Trypanosoma cruzi [5]): 20.1 µM | CC50 (Trypanosoma cruzi [11]): 3.9 µM

C/C(=N\NC(N)=S)C(C)Oc1cccc2ccccc12 (stereo not given)
MNTC at 24 h [4]: 34.8 µM | IC50 (Trypanosoma cruzi [5]): 4.9 µM | inhibition [12]: inactive | CC50 (Trypanosoma cruzi [11]): 1.5 µM

C/C(=N\NC(N)=S)C(C)Oc1cccc(Cl)c1 (stereo not given)
MNTC at 24 h [4]: 36.8 µM | IC50 (Trypanosoma cruzi [5]): 45.8 µM | Activity (Trypanosoma cruzi [13]): Active | CC50 (Trypanosoma cruzi [11]): 5.5 µM

COc1ccc(OC(C)/C(C)=N/NC(N)=S)cc1 (stereo not given)
MNTC at 24 h [4]: 93.5 µM | IC50 (Trypanosoma cruzi [5]): 27.6 µM | CC50 (Trypanosoma cruzi [11]): 26.8 µM

C/C(=N\NC(N)=S)C(C)Oc1cccc(-c2ccccc2)c1 (stereo not given)
MNTC at 24 h [4]: 31.9 µM | IC50 (Trypanosoma cruzi [5]): 2.2 µM | CC50 (Trypanosoma cruzi [11]): 1.3 µM

C/C(=N\NC(N)=S)C(C)Oc1ccc2ccccc2c1 (stereo not given)
MNTC at 24 h [4]: 34.8 µM | IC50 (Trypanosoma cruzi [5]): 17.9 µM | CC50 (Trypanosoma cruzi [11]): 5.6 µM

C/C(=N\NC(N)=S)C(C)Oc1ccc(-c2ccccc2)cc1 (stereo not given)
MNTC at 24 h [4]: 15.9 µM | IC50 (Trypanosoma cruzi [5]): 4.5 µM | inhibition [12]: inactive | CC50 (Trypanosoma cruzi [11]): 1.3 µM

C/C(=N\NC(N)=S)C(C)Oc1ccc(C(C)(C)C)cc1 (stereo not given)
MNTC at 24 h [4]: 17 µM | IC50 (Trypanosoma cruzi [5]): 4.6 µM | CC50 (Trypanosoma cruzi [11]): 1.4 µM

C/C(=N\NC(N)=S)C(C)Oc1ccc(Cl)cc1 (stereo not given)
MNTC at 24 h [4]: 92 µM | IC50 (Trypanosoma cruzi [5]): 13.5 µM | CC50 (Trypanosoma cruzi [11]): 22.8 µM

CC(=O)Nc1ccc(OC(C)/C(C)=N/NC(N)=S)cc1 (stereo not given)
CC50 at 24 h [4]: 350 µM | MNTC at 24 h [4]: > 340 µM | IC50 (Trypanosoma cruzi [5]): 71.5 µM | Selectivity Index [8]: 250 | Activity (Trypanosoma cruzi [13]): Active | CC50 (Trypanosoma cruzi [11]): 1.4 µM

C/C(=N\NC(N)=S)C(C)Oc1ccc(F)c(Cl)c1 (stereo not given)
MNTC at 24 h [4]: 34.5 µM | CC50 (Trypanosoma cruzi [11]): 3.5 µM

O=C(Cn1ccnc1[N+](=O)[O-])NCc1ccccc1 [BENZNIDAZOLE]
IC50 (Trypanosoma cruzi [5]): 48.8 µM | CC50 (Trypanosoma cruzi [11]): 6.2 µM

C/C(=N\NC(N)=S)C(C)Oc1ccc(Oc2ccccc2)cc1 (stereo not given)
MNTC at 24 h [4]: 30.3 µM | CC50 (Trypanosoma cruzi [11]): 1.3 µM

C/C(=N\NC(N)=S)C(C)Oc1ccccc1Cl (stereo not given)
MNTC at 24 h [4]: 36.8 µM | IC50 (Trypanosoma cruzi [5]): 10.3 µM | CC50 (Trypanosoma cruzi [11]): 1.5 µM

C/C(=N\NC(N)=S)C(C)Oc1cccc(Cl)c1Cl (stereo not given)
MNTC at 24 h [4]: 32.6 µM | IC50 (Trypanosoma cruzi [5]): 2.2 µM | CC50 (Trypanosoma cruzi [11]): 11.9 µM

— ChEMBL document CHEMBL3120049, “Conformational restriction of aryl thiosemicarbazones produces potent and selective anti-Trypanosoma cruzi compounds which induce apoptotic parasite death” (Eur J Med Chem, 2014)
